These results are taken from ChEMBL document CHEMBL1124779, “Synthesis and antitumor activity of 1-[[(dialkylamino)alkyl]amino]-4-methyl-5H-pyrido[4,3-b]benzo[e]- and -benzo[g])indoles. A new class of antineoplastic agents” (1990).

≈ marks a conversion by molar mass, not a printed value. Where “and” joins values, the source holds several entries; their conditions need not be identical. Equal values may be shown once.

For assay [1], the system named is P388. In words: In vitro cytotoxicity was determined against P388 leukemia cells. The class given is functional. Particulars: Mus musculus, read-out: ID50 (the source's name). The essentials:
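P388 cells in exponential growth, RPMI 1640 with 2 mM glutamine, 10 μM 2-mercaptoethanol and 10% FCS, 5% CO2, 37 °C. Cells at 10^5 cells/mL. Drugs in distilled water added on day 0. Cells counted by Coulter counter after 96 h. ID50 (μg/mL, 50% inhibition of proliferation) estimated by regression of concentration/response data.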

The nature of assay [2]: Tested for cytotoxicity in the multiple tumor disk diffusion soft agar assay at the dose of 15 ug/disk against solid tumor C38; U = 32 uM. The class given is functional, Mus musculus. The essentials: (§1)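 Soft agar disk diffusion: bottom layer 0.8% noble agar, top layer 0.47% noble agar, both in 1:1 CMRL-Fischer medium with 11% horse serum. Top layer seeded with 5×10^3 L1210 cells or 10^6 solid tumor cells (C38, PO3). Drug applied on a dried 6-mm filter-paper disk. Incubation 7-11 days. Inhibition zone measured by inverted microscope, in units (1 unit = 30 μm).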

The subject of assay [3] is P388. In words: In vivo T/C (survival time treated/survival time control x 100) was determined against P388 leukemia cells at 20 mg/Kg. The class given is functional, Mus musculus. An outline of the steps:
(§2)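 B6D2 F1 mice, at least five per group, were inoculated ip on day 0 with 10^6 viable P388 cells (25 mL/kg). Compounds were dissolved in distilled water and given ip (25 mL/kg) daily on days 1–4. Mortality was checked daily, with necropsy of dead animals. T/C×100 was median survival, treated versus control. Survivors beyond 50 days counted as cured and were excluded from the median.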

The test system of assay [4] is L1210. The assay is described as follows: Tested for cytotoxicity in the multiple tumor disk diffusion soft agar assay at the dose of 15 ug/disk against leukemia L1210; U = 32 uM. The class given is functional, Mus musculus. An outline of the steps: as §1
Assay [5] is described as follows: Cytotoxicity in the multiple tumor disk diffusion soft agar assay at the dose of 15 ug/disk against solid tumor C38. The class given is functional, Mus musculus. The essentials:
as §1

The subject of assay [6] is L1210. The assay is described as follows: Cytotoxicity in the multiple tumor disk diffusion soft agar assay at the dose of 15 ug/disk against leukemia L1210. The class given is functional, Mus musculus. An outline of the steps: as §1
The test system of assay [7] is P388. In words: In vivo T/C (survival time treated/survival time control x 100) was determined against P388 leukemia cells at 40 mg/Kg. The class given is functional, Mus musculus. The essentials: as §2
The subject of assay [8] is L1210. The assay is described as follows: Tested for cytotoxicity in the multiple tumor disk diffusion soft agar assay at the dose of 15 ug/disk against leukemia L1210. The class given is functional, Mus musculus. An outline of the steps: as §1
Assay [9] is described as follows: Cytotoxicity in the multiple tumor disk diffusion soft agar assay at the dose of 15 ug/disk against solid tumor PO3. The class given is functional, Mus musculus. An outline of the steps: as §1
Assay [10] is described as follows: Tested for cytotoxicity in the multiple tumor disk diffusion soft agar assay at the dose of 15 ug/disk against solid tumor PO3. The class given is functional, Mus musculus. The essentials: as §1
Assay [11] is described as follows: Tested for cytotoxicity in the multiple tumor disk diffusion soft agar assay at the dose of 15 ug/disk against solid tumor C38. The class given is functional, Mus musculus. An outline of the steps:
as §1

The subject of assay [12] is L1210. In words: In vivo T/C (survival time treated/survival time control x 100) was determined against L1210 leukemia cells at 20 mg/Kg. The class given is functional, Mus musculus. An outline of the steps:
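B6D2 F1 mice, at least five per group, were inoculated ip on day 0 with 10^5 viable L1210 cells (25 mL/kg). Compounds were dissolved in distilled water and given ip (25 mL/kg) on days 1–4. Deaths were checked daily, with necropsy to separate tumor from toxic death. T/C×100 was median survival of treated over controls. Mice surviving over 50 days counted as cured and were excluded from the median.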

The nature of assay [13]: Tested for cytotoxicity in the multiple tumor disk diffusion soft agar assay at the dose of 15 ug/disk against solid tumor C38; range is 650-675. The class given is functional, Mus musculus. The essentials:
as §1

Assay [14] has as its system P388. In words: In vivo T/C (survival time treated/survival time control x 100) was determined against P388 leukemia cells at 10 mg/Kg. The class given is functional, Mus musculus. An outline of the steps:
as §2

Assay [15] relates to L1210. The assay is described as follows: Tested for cytotoxicity in the multiple tumor disk diffusion soft agar assay at the dose of 15 ug/disk against leukemia L1210; range is 300-375. The class given is functional, Mus musculus. The essentials:
as §1

The subject of assay [16] is L1210. In words: Tested for cytotoxicity in the multiple tumor disk diffusion soft agar assay at the dose of 15 ug/disk against leukemia L1210; range is 0-450. The class given is functional, Mus musculus. An outline of the steps: as §1
Assay [17] can be described thus: Tested for cytotoxicity in the multiple tumor disk diffusion soft agar assay at the dose of 15 ug/disk against solid tumor PO3; range is 350-450. The class given is functional, Mus musculus. The essentials: as §1
In the next assay the test system is Mus musculus. The assay is described as follows: In vivo total number of survivors was determined against P388 leukemia cells out of 5 mouse at 50 day. The class given is functional. The essentials:
as §2

As for `Cc1cnc(NCCCN(C)C)c2c3ccc4c(O)cccc4c3n(C)c12`, the IC50 in the assay with P388 [1] was found to be 0.025 µg/mL (≈ 0.069 µM). Moreover, the Cytotoxicity came to 900 U in [2] and 675 U in the assay with L1210 [4]. For the same compound, in the assay with P388 [3], the “T/C x100” value came out at 135.
Take `CCN(CC)CCCNc1[nH]cc(C)c2nc3c(ccc4cc(OC)ccc43)c1-2`: the Cytotoxicity is 285 U in assay [5], 200 U with L1210 [6], 325 U in the assay with L1210 [8] and 200 U in [9]. In addition, in the assay with P388 [7], the “T/C x100” value was 131. The IC50 with P388 [1] stood at 0.5 µg/mL (≈ 1.28 µM).
Regarding `COc1ccc2c(ccc3[nH]c4c(C)cnc(NCCCN(C)C)c4c32)c1`, the Cytotoxicity was 630 U and 300 U in [10]; 750 U and 350 U in the assay on L1210 [6]; 800 U and 450 U in assay [11]. In addition, the IC50 in the assay with P388 [1] stood at 0.75 µg/mL (≈ 2.07 µM). In addition, the “T/C x100” value in the assay with L1210 [12] worked out at 127.
Take `CCN(CC)CCCNc1ncc(C)c2c1c1c3ccc(O)cc3ccc1n2C`: the Cytotoxicity is listed as 450 U with L1210 [6] and 650 U in [13]. The IC50 in the assay with P388 [1] was 0.025 µg/mL (≈ 0.064 µM). Further, the “T/C x100” value in the assay with P388 [3] was 232; in the assay on L1210 [12] it was 129.
With `CCN(CC)CCCNc1[nH]cc(C)c2nc3c(ccc4ccccc43)c1-2`, the Cytotoxicity amounted to 460 U in assay [5], 500 U with L1210 [6], 300 U with L1210 [15] and 200 U in assay [9]. Moreover, the “T/C x100” value in the assay on P388 [14] was 102. In the assay on P388 [1], the IC50 came to 0.75 µg/mL (≈ 2.08 µM).
Consider `Cc1cnc(NCCCN(C)C)c2c3c4ccc(O)cc4ccc3n(C)c12`, for which the Cytotoxicity in [5] is on record as 750 U; in the assay with L1210 [6] it was 350 U; in the assay on L1210 [16] it was 0 U; in [17], 350 U. Moreover, the IC50 in the assay with P388 [1] was found to be 0.015 µg/mL (≈ 0.0414 µM). The “T/C x100” value in the assay with P388 [3] was determined as 243; in the assay with L1210 [12] it was 127. For the same compound, the Survivors with Mus musculus was determined as 1.
Turning to `CCN(CC)CCCNc1ncc(C)c2c1c1ccc3cc(O)ccc3c1n2C`, the Cytotoxicity in assay [5] turned out to be 325 U; in the assay on L1210 [6], 300 U; in the assay with L1210 [8], 400 U; in assay [9], 350 U. Also, the IC50 in the assay on P388 [1] worked out at 0.1 µg/mL (≈ 0.256 µM). In addition, the “T/C x100” value in the assay on P388 [3] is 124.
On to `CCN(CC)CCCNc1ncc(C)c2c1c1ccc3c(OC)cccc3c1n2C`, for which the Cytotoxicity in [5] worked out at 430 U; with L1210 [6], 450 U. For the same compound, in the assay on P388 [7], the “T/C x100” value was determined as 124. For the same compound, the IC50 with P388 [1] is 0.75 µg/mL (≈ 1.85 µM).
